Results: publication PMC8239543 (Clinical and Translational Science, 2021)
Where two headings read alike, the source gives them in different places.

Legend:
Population PK = experiment: Population PK; parameters: species or system human; conditions: for Food effect against fasted on KA: covariate multiplier
Outline: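 Plasma GBPA came from 14 multiple-dose subjects (372 points) and 10 earlier single-dose fasted subjects (47 points). Modelling used NONMEM with FOCE and interaction. Doses were converted to GBPA equivalents by molecular-weight ratio. One- and two-compartment models with first-order absorption and linear elimination were tested, with additive, proportional or combined residual error. Between-subject variability and interoccasion variability were log-normal, and food condition was tested as a covariate.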

[1] = assay type: in vivo, human; conditions: for AUC(0-t) / Tmax / half-life / Cmax: male, human, plasma, 600 mg; for AUC(0-t) / Tmax / half-life: oral; for AUC(0-t): AUC4h; for Cmax: po, 600 mg camostat mesylate oral
Outline: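 Night doses were fasted. Cohort 1 took daytime doses after a meal, except a fasted day-1 morning dose. Cohort 2 dosed 30 min premeal on day 1, then 1 h premeal. Plasma GBPA was measured by LC-MS/MS and analysed noncompartmentally. Food ratios came from a mixed-effects model on ln Cmax and AUC24h.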

SARS‐Cov‐2 infection = conditions: read-out: EC50 value of GBPA that inhibited SARS-CoV-2 infection; cited from earlier work
[2] = Solubility / Biopharmaceutics Classification System class; assay type: physicochemical; conditions: inferred from solubility and structure-suggested poor permeability
[3] = test system: SARS‐CoV‐2 infection of a cell line derived from human airway epithelial cells (Calu‐3); conditions: cited from earlier work
[4] = cited from earlier work
[5] = in vivo
TMPRSS2 = conditions: cited from earlier work
[6] = Phase I safety and tolerability assessment; assay type: in vivo, human; conditions: for safety and tolerability: multiple administration, healthy adults
Outline: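 Healthy Japanese men took 600 mg orally four times daily on day 1 and days 3–9. Monitoring throughout covered symptoms, physical examination, and supine blood pressure and pulse. It also covered temperature, oxygen saturation, weight, hematology, biochemistry, coagulation and spot urinalysis. ECGs were 12-lead plus monitor, and adverse events were recorded.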

[7] = cited from earlier work; remark: listed apart in the source
[8] = cited from earlier work; remark: listed apart in the source
[9] = Cohort 2, Day 1, 30 min before a meal
[10] = Cohort 2, Day 3, 1 h before a meal
[11] = Cohort 2, Day 9, 1 h before a meal
[12] = Cohort 1, Day 1, Fasted, mean (SD)
[13] = Cohort 1, Day 3, Fed, mean (SD)
[14] = Cohort 1, Day 9, Fed, mean (SD)
[15] = Cohort 2, Day 1, 30 min before a meal, mean (SD)
[16] = Cohort 2, Day 3, 1 h before a meal, mean (SD)
[17] = Cohort 2, Day 9, 1 h before a meal, mean (SD)

Structure (SMILES): N=C(N)Nc1ccc(C(=O)Oc2ccc(CC(=O)O)cc2)cc1 [GBPA, 4‐(4‐guanidinobenzoyloxy)phenylacetic acid]
- Food effect against fasted on KA (Population PK; 30 min before a meal, FIXED): 1.0 FIXED
- Food effect against fasted on KA (Population PK; 1 h before a meal, FIXED): 1.0 FIXED
- Food effect against fasted on KA (Population PK; Fed): 0.0807
- Absorption rate constant (KA) (Population PK; PopPK fixed effect estimate): 5.91 h⁻¹
- Lag time (Population PK; PopPK fixed effect estimate): 0.319 h
- IOV on FA (Population PK; interoccasion variability): 35.8 % CV
- IOV on KA (Population PK; interoccasion variability): 105 % CV
- Proportional residual error (Population PK; intra-subject variability): 0.39 % CV
- Vd/F (Population PK; male, human, plasma, oral): 904 L
- clearance (Population PK; male, human, plasma, oral): 11300 mL/min
- exposure of GBPA compared with the fasted state ([1]; 1 h before a meal): no significant difference
- AUC4h against fasted, geometric mean ratio (95% confidence interval) ([1]; Cohort 1, Day 3, Fed): 0.31 (0.23, 0.43)
- Cmax against fasted, geometric mean ratio (95% confidence interval) ([1]; Cohort 1, Day 3, Fed): 0.28 (0.18, 0.42)
- AUC4h against fasted, geometric mean ratio (95% confidence interval) ([1]; Cohort 1, Day 9, Fed): 0.30 (0.21, 0.43)
- Cmax against fasted, geometric mean ratio (95% confidence interval) ([1]; Cohort 1, Day 9, Fed): 0.27 (0.17, 0.42)
- AUC4h against fasted, geometric mean ratio (95% confidence interval) [1, 9]: 0.43 (0.29, 0.64)
- Cmax against fasted, geometric mean ratio (95% confidence interval) [1, 9]: 0.50 (0.31, 0.86)
- AUC4h against fasted, geometric mean ratio (95% confidence interval) [1, 10]: 0.53 (0.31, 0.91)
- Cmax against fasted, geometric mean ratio (95% confidence interval) [1, 10]: 0.57 (0.30, 1.08)
- AUC4h against fasted, geometric mean ratio (95% confidence interval) [1, 11]: 0.79 (0.46, 1.37)
- Cmax against fasted, geometric mean ratio (95% confidence interval) [1, 11]: 0.95 (0.51, 1.75)
- Cmax and AUC relative to values under fasted conditions ([1]; administered after a meal and at 30 min before a meal): not more than 50%
- exposure of GBPA compared with the fasted state ([1]; after a meal and 30 min before a meal): significantly lower
- AUC(0-t) [1, 12]: 683 ng·h/mL
- AUC(0-t) [1, 13]: 206 ng·h/mL
- AUC(0-t) [1, 14]: 194 ng·h/mL
- AUC(0-t) [1, 15]: 227 ng·h/mL
- AUC(0-t) [1, 16]: 366 ng·h/mL
- AUC(0-t) [1, 17]: 556 ng·h/mL
- Tmax ([1]; Tmax, Cohort 1, Day 1, Fasted, median (range)): 1 h
- Tmax ([1]; Tmax, Cohort 1, Day 3, Fed, median (range)): 2 h
- Tmax ([1]; Tmax, Cohort 1, Day 9, Fed, median (range)): 2 h
- Tmax ([1]; Tmax, Cohort 2, Day 1, 30 min before a meal, median (range)): 1 h
- Tmax ([1]; Tmax, Cohort 2, Day 3, 1 h before a meal, median (range)): 1 h
- Tmax ([1]; Tmax, Cohort 2, Day 9, 1 h before a meal, median (range)): 1 h
- half-life ([1]; half-life, plasma GBPA elimination): < 2 h
- Tmax ([1]; median Tmax, fasted conditions, 30 min before a meal, and 1 h before a meal): 1 h
- Tmax ([1]; median Tmax, fed conditions): 2 h
- half-life ([1]; t1/2, Cohort 1, Day 1, Fasted, mean (SD), n = 6): 1.58 h
- half-life ([1]; t1/2, Cohort 1, Day 3, Fed, mean, n = 2): 1.33 h
- half-life ([1]; t1/2, Cohort 1, Day 9, Fed, mean (SD), n = 3): 1.16 h
- half-life ([1]; t1/2, Cohort 2, Day 1, 30 min before a meal, mean (SD)): 1.35 h
- half-life ([1]; t1/2, Cohort 2, Day 3, 1 h before a meal, mean (SD), n = 6): 1.05 h
- half-life ([1]; t1/2, Cohort 2, Day 9, 1 h before a meal, mean (SD)): 0.962 h
- Cmax [1, 12]: 371 ng/mL
- Cmax [1, 13]: 95.8 ng/mL
- Cmax [1, 14]: 93.5 ng/mL
- Cmax [1, 15]: 177 ng/mL
- Cmax [1, 16]: 218 ng/mL
- Cmax [1, 17]: 367 ng/mL
- EC50 (SARS‐Cov‐2 infection): 178 nM

Structure (SMILES): CN(C)C(=O)COC(=O)Cc1ccc(OC(=O)c2ccc(NC(=N)N)cc2)cc1.CS(=O)(=O)O [camostat mesylate, dimethylcarbamoylmethyl 4‐(4‐guanidinobenzoyloxy)phenylacetate monomethanesulfonate]
- Biopharmaceutics Classification System class [2]: class 3
- SARS-CoV-2 infection of Calu-3 cells [3]: prevented
- presence in plasma after oral administration [4]: not detectable
- human equivalent dose converted from the dog NOAEL [5]: 3333 mg
- TMPRSS2 inhibition (TMPRSS2): inhibited
- findings in safety laboratory values, vital signs, or ECG parameters ([6]; 600 mg q.i.d.): no clinically significant findings
- serious adverse events or deaths ([6]; 600 mg q.i.d.): no serious adverse events or deaths
- safety and tolerability ([6]; 600 mg q.i.d.): no safety concerns were raised
- safety and tolerability ([6]; 600 mg q.i.d., listed as Camostat mesylate): safe and tolerated
- QTcF change from baseline ([6]; all subjects): ≤ 60 ms
- QTcF interval ([6]; any postbaseline visit, all subjects): ≤ 480 ms
- half-life in human plasma [7]: ≤ 1 min
- solubility [8]: soluble
